How the values were obtained:
[1] = system: L1210; assay: Cytotoxicity in DFMO treated L1210 cell lines; type: functional, cell-based; conditions: Mus musculus
Procedure, shortened: (§1)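 L1210 murine leukemia cells, early to mid log phase, in RPMI with 10% FCS, glutamine, antibiotics and 2 mM aminoguanidine at 37 °C, 5% CO2. Cells were seeded at 5 × 10^4 cells/mL with drug added at seeding. For line 3, DFMO at 5 mM was present in the medium from drug addition. After 48 h of exposure, growth was read as MTT formazan absorbance at 540 nm.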

[2] = system: L1210; assay: Cytotoxicity in L1210 cell lines; type: functional, cell-based; conditions: Mus musculus; procedure, shortened: as §1
[3] = Ratio of IC50 value determined in L1210 cell lines to the IC50 value determined in DFMO treated L1210 cell lines was evaluated; type: functional
[4] = system: CHO (Chinese hamster); assay: Cytotoxicity in CHO cell lines; conditions: Cricetulus griseus
[5] = system: CHO-MG (Chinese hamster); assay: Cytotoxicity in CHO-MG cell lines; conditions: Cricetulus griseus
[6] = Ratio of IC50 value determined in CHO-MG cell lines to the IC50 value determined in CHO cell lines was evaluated

| SMILES | IC50 [1] | IC50 [2] | Ratio [3] | IC50 [4] | IC50 [5] | Ratio [6] |
| --- | --- | --- | --- | --- | --- | --- |
| Cl.Cl.NCCCCCCCCNCc1c2ccccc2cc2ccccc12 | 4.6 µM | 3 µM | 0.7 | 4.9 µM | 4.9 µM | 1 |
| Cl.NCC(O)CNCCCCNCc1c2ccccc2cc2ccccc12 (stereo unspecified) | 2.3 µM | 1.5 µM | 0.7 | 9.1 µM | 9.5 µM | 1 |
| Cl.Cl.NCCOCCOCCNCc1c2ccccc2cc2ccccc12 | 17 µM | 11.3 µM | 0.7 | 12.6 µM | 15.9 µM | 1.3 |
| Cl.Cl.NCCCCNCc1c2ccccc2cc2ccccc12 |  |  | 0.7 | 7.7 µM | 7.6 µM |  |
| CCCCNCc1c2ccccc2cc2ccccc12.Cl |  |  | 0.7 | 10.5 µM | 11.2 µM |  |
| Cl.NCCCCNCCCCNCc1ccc2ccc3cccc4ccc1c2c34 | 0.36 µM |  | 1.1 | 0.46 µM | 15.5 µM |  |
| Cl.NCCCCNCCCCNCc1cccc2ccccc12 |  |  | 1.1 | 0.6 µM | > 100 µM |  |
| Cl.NC1CCC(NCCCCNCc2c3ccccc3cc3ccccc23)CC1 (stereo unspecified) | 0.7 µM | 1 µM | 1.4 | 2.5 µM | 17.4 µM | 7 |
| Cl.NCCCCNCCCCNCc1c2ccccc2cc2ccccc12 |  |  | 2 | 0.45 µM | 66.7 µM |  |
| Cl.NCCCCNCCCCNCc1ccccc1 | 421 µM |  | 0.1 |  |  |  |
| Cl.NCCCNCCCCNCc1c2ccccc2cc2ccccc12 |  |  | 2 | 0.4 µM | 9.5 µM | 24 |

Reference: ChEMBL document CHEMBL1145903, “Defining the molecular requirements for the selective delivery of polyamine conjugates into cells containing active polyamine transporters” (J Med Chem, 2003)
